# TAAR1 antag = human TAAR1 antagonists, primary screen, Fluo-8 calcium fluorescence, CHO RD-HGA16 cells; Trace amine-associated receptor 1 (Homo sapiens), Q96RJ0; antagonist; inhibition, % at 3 µM; 360,000 tested, 1.5% active;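 active = inhibition above a per-plate cutoff, the mean inhibition of test compounds on that plate plus 3 SD, cut at about 49% in these data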
# Target sequence (Q96RJ0 whole entry, looked up): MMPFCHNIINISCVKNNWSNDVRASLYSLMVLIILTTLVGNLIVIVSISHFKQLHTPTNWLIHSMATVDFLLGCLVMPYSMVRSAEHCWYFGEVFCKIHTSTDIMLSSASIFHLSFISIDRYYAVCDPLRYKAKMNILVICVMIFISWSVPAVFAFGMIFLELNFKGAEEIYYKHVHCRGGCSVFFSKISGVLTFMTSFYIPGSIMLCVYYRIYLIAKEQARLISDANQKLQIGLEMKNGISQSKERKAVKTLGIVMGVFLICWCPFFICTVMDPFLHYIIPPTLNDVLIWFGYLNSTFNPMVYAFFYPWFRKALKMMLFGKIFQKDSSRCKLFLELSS
#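 test system = CHO RD-HGA16 cells bearing hTAAR1 | replication = singlicate | controls = DMSO-only wells and EC80 β-PEA-stimulated wells | reagent = EC80 β-phenethylamine stimulus | read-out basis = percent inhibition of PEA-evoked calcium signal, max/basal emission ratio | schedule = seeding 17-24 h prior, 75-min 37 °C, 30-min RT dye loading | signal = kinetic Fluo-8 calcium fluorescence measurement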
# TAAR1 agonist = human TAAR1 agonists, primary screen, Fluo-8 calcium fluorescence, CHO RD-HGA16 cells; Trace amine-associated receptor 1 (Homo sapiens), Q96RJ0; vehicle wells 0%, saturating PEA agonist 100%; activation, % at 3 µM; 360,000 tested, 0.99% active; AID 624467, 2012;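 active = activation above the mean activation of all test compounds in the run plus 3 SD, cut at about 38% in these data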
#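 test system = CHO RD-HGA16 cells carrying human TAAR1 plus Gα16 | schedule = 17-24 h seeding, 75 min 37 °C dye, 30 min RT | compound dosing = 3 µM single concentration | control set = DMSO and PEA EC100 | replicates = n 1 | signal = Fluo-8 fluorescence, 5 s baseline then 140 s kinetic read | measure = percent activation vs PEA EC100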
# GPR7 antag = GPR7 receptor antagonists, primary screen, cell-based, fluorescence, single concentration | 290,000 tested, 1.1% active | inhibition, % at 4.4 µM | AID 1861, 2009 | GPR7-expressing cells, fluorescence antagonist assay; in the data active = inhibition above about 16%, passing the limit was not always enough;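 note: cells stimulated with the agonist NPW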
# Target sequence (P48145 whole entry, looked up): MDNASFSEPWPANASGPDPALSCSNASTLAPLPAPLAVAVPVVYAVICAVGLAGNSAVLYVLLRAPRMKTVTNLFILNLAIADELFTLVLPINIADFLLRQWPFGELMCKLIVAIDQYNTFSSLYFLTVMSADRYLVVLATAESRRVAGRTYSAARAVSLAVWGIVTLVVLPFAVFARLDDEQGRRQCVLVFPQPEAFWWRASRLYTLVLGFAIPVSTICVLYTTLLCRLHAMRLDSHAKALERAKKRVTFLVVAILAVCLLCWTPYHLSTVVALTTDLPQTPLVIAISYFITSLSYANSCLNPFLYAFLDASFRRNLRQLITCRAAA
# OX1R antag-1 = OX1R (HCRTR1) antagonists, primary screen, fluorescence, CHO/OX1R cells, Fluo-8 calcium, orexin A | 330,000 tested, 0.43% active | Orexin/Hypocretin receptor type 1 (Homo sapiens), O43613 | inhibition, % at 5 µM | Fluo-8 calcium fluorescence;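 active = inhibition above its plate's threshold, mean inhibition of all tested compounds on the plate plus 3 SD, cut at about 37% in these data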
# OX1R antag-2 = antagonists of human orexin 1 receptor (OX1R). AID 485270, 2010. OX1R-expressing cells, FRET antagonist read-out. inhibition, % at 6.6 µM. 330,000 tested, 1.8% active; in the data active = inhibition mostly above about 38%, no sharp cut-off; inactive = mostly below about 40%
# CHO parental Ca = ATP-evoked calcium signal inhibitors, parental CHO, primary screen, counter-screen for OX1R antagonist project, cell-based, fluorescence, Fluo-8 calcium dye; inhibition, % at 5.6 µM; 330,000 tested, 0.63% active; parental CHO-K1, ATP-induced calcium, Fluo-8 fluorescence;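 active = inhibition above that plate's mean sample inhibition plus 3 SD, cut at about 26% in these data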
#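 Test system: untransfected parental CHO cell line; also added: ATP stimulus; dosing: 5.6 µM, single dose; signal: calcium-sensitive Fluo-8 fluorescence; measure: percent inhibition of ATP-evoked calcium rise, normalized to controls; benchmarks: low control ATP plus DMSO, high control DMSO only; replication: one well per compound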
# GPR7 antag cf = GPR7 receptor antagonists, confirmation, cell-based, fluorescence, single concentration. shares compounds with GPR7 antag. GPR7-expressing cells, calcium fluorescence antagonist mode. inhibition, % at 4.4 µM. 2,400 tested, 52% active. AID 1952, 2009; in the data active = inhibition above about 24%;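 note: stimulated with the GPR7 agonist NPW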
# MCHR1 antag = MCHR1 antagonists in cells, counter-screen for GPR7 antagonist project, cell-based, fluorescence, human. 2,400 tested, 62% active. MCHR1-expressing cells, fluorescence antagonist assay. inhibition, % at 4.4 µM. shares compounds with GPR7 antag; in the data active = inhibition above about 22%
# Hits are given with their value; . = inactive; / = no result given; ! = a repeat was not active. Hits are enriched below; roughly 4.5% of the tested compounds scored in any of these assays.
SMILES,TAAR1 antag,TAAR1 agonist,GPR7 antag,OX1R antag-1,OX1R antag-2,CHO parental Ca,GPR7 antag cf,MCHR1 antag
CC1=CC[C@@]23CCCN2C(=O)CCC[C@H]3C1,.,.,/,.,.,.,/,/
O=C(Nc1ccccc1)c1ccc(F)c(S(=O)(=O)N2CCOCC2)c1,.,.,.,.,.,.,/,/
C/C(=N\NC(=O)c1nnn(-c2nonc2N)c1C)c1ccc(OCc2ccccc2)cc1,.,.,38.7,.,.,.,.,.
COc1ccc(NC(=O)/C(C#N)=C\c2ccc(Br)o2)cc1,.,.,.,.,.,.,/,/
COC(=O)C1=C(C)N(Cc2ccc(C(F)(F)F)cc2)C(=NCc2ccc3c(c2)OCO3)NC1c1ccccc1C(F)(F)F (stereo unspecified),.,.,/,/,/,/,/,/
COc1cccc(C=NNc2nnc(NN=Cc3cccc(OC)c3OC)c3ccccc23)c1OC,.,.,/,/,/,/,/,/
Cc1ccc(NC(=O)c2ccccc2F)cc1S(=O)(=O)N1CCCCCC1,.,.,22,.,.,.,.,54
Cn1c(=O)c(=O)n(C)c2cc(S(=O)(=O)N3CC(=O)N(CCc4ccccc4)C(=O)C3)ccc21,.,.,23,.,.,.,.,.
Cc1nn(-c2ccccc2)c(Cl)c1CN(C(=O)CCl)c1ccc(Cl)cc1,60,.,95,.,.,.,99,100
COc1ccc2oc(C(=O)OC(C)C(=O)N3C(C)CCCC3C)c(C)c2c1 (stereo unspecified),.,.,/,.,.,.,/,/
CS(=O)(=O)c1ccc(C(=O)OCc2nnc(-c3ccc(Cl)cc3)o2)cc1[N+](=O)[O-],/,/,35.2,.,.,.,87.7,77.9
Cc1[nH]c2ccccc2c1CC(=O)Nc1ccc(Nc2cccnc2)c(-c2ccc(C(C)(C)C)cc2)c1,.,.,/,/,/,/,/,/
CCc1ccc([C@@H]2CC=C(C(=O)O)[C@H](c3ccc(C)cc3)N2S(=O)(=O)c2ccc(C)cc2)cc1,.,.,/,.,.,.,/,/
CCCN(CC(=O)Nc1ccccc1OC)C(=O)c1cc(-c2ccccc2)nn1-c1ccccc1,.,.,/,.,.,.,/,/
CC1CCCC(C)N1S(=O)(=O)c1ccc(NC(=O)CNC2CCCC2)cc1 (stereo unspecified),.,.,53.7,.,.,.,.,.
CCc1ccc(OCC(=O)Nc2ccc3c(c2)COC3=O)cc1,.,.,35.9,.,.,.,.,36.9
O=C(COc1coc(CN2CCc3ccccc3C2)cc1=O)Nc1cccc([N+](=O)[O-])c1,.,.,/,.,.,.,/,/
CC(NC(=O)Nc1ccc2c(c1)OCO2)C1CCCO1 (stereo unspecified),.,.,98.8,.,.,.,.,.
C[C@H](NC(=O)c1nc[nH]c1C(=O)NC(c1ccccc1)c1ccccc1)C(=O)OCc1ccccc1,.,.,/,.,.,.,/,/
O=C(Nc1ccncc1)Nc1ccncc1,.,.,.,.,.,.,/,/
Cc1c(C(=O)N2CCN(Cc3ccc4c(c3)OCO4)CC2)sc2ncnc(N3CCN(c4ccccc4)CC3)c12,.,.,43.7,.,.,.,44.5,81.4
Cc1ccc(C(=O)OC(C)C(=O)N(C)C2CCCCC2)cc1S(=O)(=O)N1CCCCC1 (stereo unspecified),.,.,/,.,.,.,/,/
O=C(NCCN1CCOCC1)C1CCN(c2ncnc3c2sc2cccc(F)c23)CC1,.,.,.,.,.,.,/,/
Cc1cc(N2CCN(S(C)(=O)=O)C[C@@H]2C)ccc1N1CCN(Cc2ccccc2)[C@@H](C)C1,.,.,/,/,/,/,/,/
Cc1ccc(Oc2ccccc2NC(=O)CN2C(=O)NC3(CCCC3)C2=O)cc1,.,.,29.1,.,.,.,.,.
SMILES,TAAR1 antag,TAAR1 agonist,GPR7 antag,OX1R antag-1,OX1R antag-2,CHO parental Ca,GPR7 antag cf,MCHR1 antag
COc1ccccc1/C=N/NC(=O)c1nnn(-c2nonc2N)c1CN(C)c1ccccc1,.,.,.,.,.,.,/,/
CCc1ccccc1NC(=O)CN1C(=O)C2CCCN2c2ncc(Cl)cc21 (stereo unspecified),.,.,38,.,.,.,34,.
COC(=O)Cc1nnn2c1[C@@H](C)[C@@H](c1ccccc1Br)OC[C@H](C)C2,.,.,/,/,/,/,/,/
CN1CCN(C2=CC3=CC(=C(C#N)C#N)CCC3CC2)CC1 (stereo unspecified),/,/,59,/,/,/,76,90
CC1Sc2ccc(S(=O)(=O)N3CCN(c4ccccc4)CC3)cc2NC1=O (stereo unspecified),.,.,39.1,.,.,.,.,26.1
CCOc1ccc(N(CC(=O)NCCSCc2ccco2)S(=O)(=O)c2ccc(F)cc2)cc1,.,.,.,.,.,.,/,/
O=C(c1ccc2c(c1)OCO2)N(Cc1ccco1)C1(C(=O)NC2CCCCC2)CCCCC1,.,.,41,.,.,.,40,42
CCCCN1CC(COCc2ccccc2)Oc2cccc(NCc3cc(OC)c(OC)c(OC)c3)c2S1(=O)=O (stereo unspecified),.,.,/,/,/,/,/,/
O=C(CNS(=O)(=O)c1ccc([N+](=O)[O-])cc1)N/N=C/c1ccc(O)cc1O,.,.,41.0,.,.,.,64.3,44.5
Cc1cccc2c1NC(=O)C2(c1ccc(O)cc1)c1ccc(O)cc1,.,.,67,.,.,.,79,49
CCn1c(NC(=O)c2ccc(C)cc2)c2ccccc2nc1=O,.,.,32,.,.,.,.,.
CC1CCC(C(C)C)C(OC(=O)Cn2c(-c3ccccc3)[n+](C)c3ccccc32)C1 (stereo unspecified),.,.,86.3,.,.,41.9!,91.8,82.6
COc1ccc(N=C2NN=C(c3ccc4c(c3)OCCO4)CS2)cc1,.,.,23,.,.,.,.,.
CCCCC(Nc1ncnc2ccccc12)C(=O)O (stereo unspecified),.,.,22.8,.,.,.,.,.
CCOC(=O)c1ccc(NC(=O)Cn2ncc(Cl)c(Cl)c2=O)cc1,.,.,.,.,.,.,/,/
CCC(NC(=S)NCc1ccc(F)cc1)c1ccc(C)cc1 (stereo unspecified),.,.,.,.,.,.,/,/
CCN(CC)S(=O)(=O)c1ccc(N2CCOCC2)c(NC(=O)c2ccc(N3CCCC3=O)cc2)c1,.,.,/,.,.,.,/,/

# Screens: PubChem, The Scripps Research Institute Molecular Screening Center
